ChEMBL document CHEMBL1139026, “Lipolanthionine peptides act as inhibitors of TLR2-mediated IL-8 secretion. Synthesis and structure-activity relationships” (J Med Chem, 2006)
The source made the active and inactive calls. No cut-off for these calls is given here. Residues, ends and D or L forms follow the SMILES beside them. *: point of attachment. X5 = CCCCCCCCCCCCCCCCCCCC(=O)N[C@@H](C*)C(=O)NCCCCCCCCCCCCCCCC; X2 = CCCCCCCCCCCCCCCCCC(=O)N[C@@H](C*)C(=O)NCCCCCCCCCCCCCCCC; X6 = CCCCCCCCCCCCCC(=O)N[C@@H](C*)C(=O)NCCCCCCCCCCCC; X3 = CCCCCCCCCCCCCC(=O)N[C@@H](C*)C(=O)NCCCCCCCCCC; X4 = CCCCCCCCCCCCCC(=O)N[C@@H](C*)C(=O)NCCCCCCCC; X7 = CCCCCCCCCCCCCC(=O)N[C@@H](C*)C(=O)NCCCCCC; Arachidoyl = CCCCCCCCCCCCCCCCCCCC(=O)*; Stearoyl = CCCCCCCCCCCCCCCCCC(=O)*; Myristoyl = CCCCCCCCCCCCCC(=O)*

Assays:
Type in all cases: functional, cell-based
THP-1 = experiment: Cytotoxicity against THP1 cells by MTT assay
Method in brief: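 THP-1 cells (RPMI 1640 with 10% FCS, 37 °C, 5% CO2) were exposed to lipolanthionine peptides plus Pam3Cys-SK4-OH (50 nM) for 5 h. After part of the supernatant was removed for ELISA, MTT (1 mg/mL) was added for 4 h. Formazan was dissolved in 10% SDS in 10 mM HCl. A570 was read relative to untreated control cells.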

Toll-like receptor 2 [1] = molecular target: T1, Toll-like receptor 2 (Homo sapiens, UniProt O60603); experiment: Inhibition of TLR2-mediated IL-8 secretion in THP-1 cells
T1 sequence (O60603 whole entry): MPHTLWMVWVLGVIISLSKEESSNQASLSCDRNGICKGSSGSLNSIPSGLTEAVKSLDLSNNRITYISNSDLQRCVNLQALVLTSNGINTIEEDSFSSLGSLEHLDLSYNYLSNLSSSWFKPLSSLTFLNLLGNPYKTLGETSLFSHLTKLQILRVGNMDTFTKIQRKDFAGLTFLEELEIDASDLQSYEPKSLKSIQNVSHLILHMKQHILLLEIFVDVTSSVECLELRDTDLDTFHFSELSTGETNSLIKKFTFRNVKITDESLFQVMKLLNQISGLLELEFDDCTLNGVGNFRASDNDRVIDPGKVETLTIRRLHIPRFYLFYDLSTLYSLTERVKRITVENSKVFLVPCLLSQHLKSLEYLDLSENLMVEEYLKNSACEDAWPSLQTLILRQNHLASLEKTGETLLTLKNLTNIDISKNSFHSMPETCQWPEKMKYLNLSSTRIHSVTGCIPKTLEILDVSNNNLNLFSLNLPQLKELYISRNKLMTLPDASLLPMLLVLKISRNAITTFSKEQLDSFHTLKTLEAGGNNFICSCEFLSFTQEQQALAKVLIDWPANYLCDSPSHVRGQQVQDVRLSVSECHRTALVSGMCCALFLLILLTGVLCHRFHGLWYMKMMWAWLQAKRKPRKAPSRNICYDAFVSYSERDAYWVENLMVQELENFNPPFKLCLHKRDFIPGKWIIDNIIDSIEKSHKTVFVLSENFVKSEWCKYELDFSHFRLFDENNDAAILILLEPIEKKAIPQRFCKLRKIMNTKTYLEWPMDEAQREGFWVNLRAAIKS
Method in brief: (§1)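 THP-1 cells, 4 × 10⁴ per well in RPMI 1640/10% FCS, were preincubated with peptides (0.78–25 µM, from 10 mM DMSO stocks) for 10 min at 37 °C. Pam3Cys-SK4-OH (50 nM) was then added for 5 h at 37 °C. IL-8 in cell-free supernatants was measured by matched-pair ELISA against DMSO-matched agonist controls. Triplicates, SD shown.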

Toll-like receptor 2 [2] = molecular target: T1, Toll-like receptor 2; experiment: Inhibition of TLR2 agonist Pam3Cys-Ser-(Lys)4-OH-mediated IL8 secretion in THP1 cells; parameters: scale not given: the % may be the effect or the level left; conditions: for Activity: THP-1; method in brief: as §1
Toll-like receptor 2 [3] = molecular target: T1, Toll-like receptor 2; experiment: Inhibition of TLR2 agonist Pam3Cys-Ser-(Lys)4-OH-mediated IL8 secretion in THP1 cells at 25 uM; conditions: THP-1
Method in brief: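 THP-1 cells, 4 × 10⁴ per well, were preincubated for 10 min at 37 °C with peptide at a single 25 µM concentration (from 10 mM DMSO stock), with or without Pam3Cys-SK4-OH (50 nM), then incubated 5 h at 37 °C. IL-8 was measured by ELISA in cell-free supernatants and expressed relative to agonist plus equal-solvent control. Triplicates, SD.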

Row | Structure (SMILES) | Activity (THP-1) | Activity (Toll-like receptor 2 [1]) | Activity (Toll-like receptor 2 [2]) | Activity (Toll-like receptor 2 [3]) | IC50 (Toll-like receptor 2 [2]) [µM]
1 | CCCCCCCCCCCCCCCCNC(=O)[C@H](CS(=O)(=O)C[C@H](NC(=O)CCCCCCCCCCCCCCC)C(=O)N[C@@H](CO)C(=O)N[C@@H](CCCCN)C(=O)N[C@@H](CCCCN)C(=O)N[C@@H](CCCCN)C(=O)N[C@@H](CCCCN)C(N)=O)NC(=O)CCCCCCCCCCCCCCC | inactive | Active | – | – | –
2 | CCCCCCCCCCCCCC(=O)N[C@@H](CSC[C@H](NC(=O)CCCCCCCCCCCCC)C(=O)N[C@@H](CO)C(=O)N[C@@H](CCCCN)C(=O)N[C@@H](CCCCN)C(=O)N[C@@H](CCCCN)C(=O)N[C@@H](CCCCN)C(N)=O)C(=O)NCCCCCCCC (Myristoyl-C(X4)SKKKK-NH2) | inactive | Active | – | – | –
3 | CCCCCCCCCCCCCCCCCCCC(=O)N[C@@H](CSC[C@H](NC(=O)CCCCCCCCCCCCCCCCCCC)C(=O)N[C@@H](CO)C(=O)N[C@@H](CCCCN)C(=O)N[C@@H](CCCCN)C(=O)N[C@@H](CCCCN)C(=O)N[C@@H](CCCCN)C(N)=O)C(=O)NCCCCCCCCCCCCCCCC (Arachidoyl-C(X5)SKKKK-NH2) | inactive | Active | – | – | –
4 | CCCCCCCCCCCCCC(=O)N[C@H](CSC[C@@H](NC(=O)CCCCCCCCCCCCC)C(=O)N[C@@H](CO)C(=O)N[C@@H](CCCCN)C(=O)N[C@@H](CCCCN)C(=O)N[C@@H](CCCCN)C(=O)N[C@@H](CCCCN)C(N)=O)C(=O)O | inactive | Active | inactive | – | –
5 | CCCCCCCCCCCCCCCCCCNC(=O)[C@H](CSC[C@H](NC(=O)CCCCCCCCCCCCC)C(=O)N[C@@H](CO)C(=O)N[C@@H](CCCCN)C(=O)N[C@@H](CCCCN)C(=O)N[C@@H](CCCCN)C(=O)N[C@@H](CCCCN)C(N)=O)NC(=O)CCCCCCCCCCCCC | inactive | Active | – | – | –
6 | CCCCCCCCCCCCCCCCNC(=O)[C@H](CSC[C@H](NC(=O)CCCCCCCCC)C(=O)N[C@@H](CO)C(=O)N[C@@H](CCCCN)C(=O)N[C@@H](CCCCN)C(=O)N[C@@H](CCCCN)C(=O)N[C@@H](CCCCN)C(N)=O)NC(=O)CCCCCCCCC | inactive | Active | – | – | –
7 | CCCCCCCCCCCCCCCCNC(=O)[C@@H](CSC[C@H](NC(=O)CCCCCCCCCCCCC)C(=O)N[C@@H](CO)C(=O)N[C@@H](CCCCN)C(=O)N[C@@H](CCCCN)C(=O)N[C@@H](CCCCN)C(=O)N[C@@H](CCCCN)C(N)=O)NC(=O)CCCCCCCCCCCCC | inactive | Active | – | – | –
8 | CCCCCCCCCCCCCC(=O)N[C@@H](CSC[C@H](NC(=O)CCCCCCCCCCCCC)C(=O)N[C@@H](CO)C(=O)N[C@@H](CCCCN)C(=O)N[C@@H](CCCCN)C(=O)N[C@@H](CCCCN)C(=O)N[C@@H](CCCCN)C(N)=O)C(=O)O | inactive | Active | inactive | – | –
9 | CCCCCCCCCCCCCCCCNC(=O)[C@H](CSC[C@@H](NC(=O)CCCCCCCCCCCCC)C(=O)N[C@@H](CO)C(=O)N[C@@H](CCCCN)C(=O)N[C@@H](CCCCN)C(=O)N[C@@H](CCCCN)C(=O)N[C@@H](CCCCN)C(N)=O)NC(=O)CCCCCCCCCCCCC | inactive | Active | – | – | –
10 | CCCCCCCCCCCCCC(=O)N[C@@H](CSC[C@H](NC(=O)CCCCCCCCCCCCC)C(=O)N[C@@H](CO)C(=O)N[C@@H](CCCCN)C(=O)N[C@@H](CCCCN)C(=O)N[C@@H](CCCCN)C(=O)N[C@@H](CCCCN)C(N)=O)C(=O)NCCCCCC (Myristoyl-C(X7)SKKKK-NH2) | inactive | – | – | – | –
11 | CCCCCCCCCCCCCC(=O)N[C@@H](CSC[C@H](NC(=O)CCCCCCCCCCCCC)C(=O)N[C@@H](CO)C(=O)N[C@@H](CCCCN)C(=O)N[C@@H](CCCCN)C(=O)N[C@@H](CCCCN)C(=O)N[C@@H](CCCCN)C(N)=O)C(=O)NCCCCCCCCCCCC (Myristoyl-C(X6)SKKKK-NH2) | inactive | Active | – | – | –
12 | CCCCCCCCCCCCCCCCNC(=O)[C@H](CSC[C@H](NC(=O)CCCCCCCCCCC)C(=O)N[C@@H](CO)C(=O)N[C@@H](CCCCN)C(=O)N[C@@H](CCCCN)C(=O)N[C@@H](CCCCN)C(=O)N[C@@H](CCCCN)C(N)=O)NC(=O)CCCCCCCCCCC | inactive | Active | – | Active | –
13 | CCCCCCCCCCCCCCCCNC(=O)[C@@H](CSC[C@@H](NC(=O)CCCCCCCCCCCCC)C(=O)N[C@@H](CO)C(=O)N[C@@H](CCCCN)C(=O)N[C@@H](CCCCN)C(=O)N[C@@H](CCCCN)C(=O)N[C@@H](CCCCN)C(N)=O)NC(=O)CCCCCCCCCCCCC | inactive | Active | – | – | –
14 | CCCCCCCCCCCCCCCCNC(=O)[C@H](CSC[C@H](NC(=O)CCCCCCCCCCCCCCC)C(=O)N[C@@H](CO)C(=O)N[C@@H](CCCCN)C(=O)N[C@@H](CCCCN)C(=O)N[C@@H](CCCCN)C(=O)N[C@@H](CCCCN)C(N)=O)NC(=O)CCCCCCCCCCCCCCC | inactive | Active | – | Active | –
15 | CCCCCCCCCCCCCCCCNC(=O)[C@H](CSC[C@H](NC(=O)CCCCCCC)C(=O)N[C@@H](CO)C(=O)N[C@@H](CCCCN)C(=O)N[C@@H](CCCCN)C(=O)N[C@@H](CCCCN)C(=O)N[C@@H](CCCCN)C(N)=O)NC(=O)CCCCCCC | inactive | Active | – | – | –
16 | CCCCCCCCCCCCCCCC(=O)O [PALMITIC ACID] | – | – | 68% | – | 5
17 | CCCCCCCCCCCCCCNC(=O)[C@H](CSC[C@H](NC(=O)CCCCCCCCCCCCC)C(=O)N[C@@H](CO)C(=O)N[C@@H](CCCCN)C(=O)N[C@@H](CCCCN)C(=O)N[C@@H](CCCCN)C(=O)N[C@@H](CCCCN)C(N)=O)NC(=O)CCCCCCCCCCCCC | inactive | Active | – | – | –
18 | CCCCCCCCCCCCCC(=O)N[C@@H](CSC[C@@H](NC(=O)CCCCCCCCCCCCC)C(=O)N[C@@H](CO)C(=O)N[C@@H](CCCCN)C(=O)N[C@@H](CCCCN)C(=O)N[C@@H](CCCCN)C(=O)N[C@@H](CCCCN)C(N)=O)C(=O)O | inactive | Active | inactive | – | –
19 | CCCCCCCCCCCCCC(=O)N[C@@H](CSC[C@H](NC(=O)CCCCCCCCCCCCC)C(=O)N[C@@H](CO)C(=O)N[C@@H](CCCCN)C(=O)N[C@@H](CCCCN)C(=O)N[C@@H](CCCCN)C(=O)N[C@@H](CCCCN)C(N)=O)C(=O)NCCCCCCCCCC (Myristoyl-C(X3)SKKKK-NH2) | inactive | Active | – | – | –
20 | CCCCCCCCCCCCCCCCCC(=O)N[C@@H](CSC[C@H](NC(=O)CCCCCCCCCCCCCCCCC)C(=O)N[C@@H](CO)C(=O)N[C@@H](CCCCN)C(=O)N[C@@H](CCCCN)C(=O)N[C@@H](CCCCN)C(=O)N[C@@H](CCCCN)C(N)=O)C(=O)NCCCCCCCCCCCCCCCC (Stearoyl-C(X2)SKKKK-NH2) | inactive | Active | – | – | –
21 | CCCCCCCCCCCCCCCCNC(=O)[C@H](C[S+]([O-])C[C@H](NC(=O)CCCCCCCCCCCCCCC)C(=O)N[C@@H](CO)C(=O)N[C@@H](CCCCN)C(=O)N[C@@H](CCCCN)C(=O)N[C@@H](CCCCN)C(=O)N[C@@H](CCCCN)C(N)=O)NC(=O)CCCCCCCCCCCCCCC (some centres undefined) | inactive | Active | – | – | –
22 | CCCCCCCCCCCCCC(=O)N[C@@H](CSC[C@@H](NC(=O)CCCCCCCCCCCCC)C(=O)O)C(=O)N[C@@H](CO)C(=O)N[C@@H](CCCCN)C(=O)N[C@@H](CCCCN)C(=O)N[C@@H](CCCCN)C(=O)N[C@@H](CCCCN)C(N)=O | inactive | Active | inactive | – | –
23 | CCCCCCCCCCCCCCCCNC(=O)[C@H](CSC[C@H](NC(=O)CCCCC)C(=O)N[C@@H](CO)C(=O)N[C@@H](CCCCN)C(=O)N[C@@H](CCCCN)C(=O)N[C@@H](CCCCN)C(=O)N[C@@H](CCCCN)C(N)=O)NC(=O)CCCCC | inactive | Active | – | – | –
24 | CCCCCCCCCCCCCCCCNC(=O)[C@H](CSC[C@H](NC(=O)CCCCCCCCCCCCC)C(=O)N[C@@H](CO)C(=O)N[C@@H](CCCCN)C(=O)N[C@@H](CCCCN)C(=O)N[C@@H](CCCCN)C(=O)N[C@@H](CCCCN)C(N)=O)NC(=O)CCCCCCCCCCCCC | inactive | Active | – | Active | –
